# Laboratory results from the RNAGym collection of RNA variant scans (doi:10.1038/s41586-018-0170-7).
# B1: tRNA (parent)
# chain: GUUCCGUUGGCGUAAUGGUAACGCGUCUCCCUCCUAAGGAGAAGACUGCGGGUUCGAGUCCCGUACGGAACG
# Variants of: B1
# Assay: yeast fitness, log relative to wild type (ln ratio); higher = fitter; tRNA-Arg(CCU), competitive growth, 37 C, 1 M NaCl
# Outline: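 A combinatorial tRNA-Arg(CCU) variant library was carried on a HIS3 centromeric plasmid in BY4742 lacking the chromosomal gene, from two independent transformations. Pools grew 4 generations in SC-HIS at 30 °C, then ~6.5 generations (~26.5 h) in SC-HIS 1M NaCl at 37 °C, with three outputs per input. Variants were counted by 125 bp paired-end Illumina sequencing. Fitness is ln of each genotype's generations (OD-scaled log2 output/input frequency, inverse-variance weighted across replicates) over the wild-type's.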
row,Variant,yeast fitness (ln)
1,G6U A43C C66A A70G,-0.0733
2,G1A G6A A43C A69G A70G C71U,-0.248
3,G1A U2C G6U A43C C66U A69G A70G C71U,-0.344
4,G1A U2C C27U A43C C46U C66A A70G C71U,-0.16
5,G1A U2G G6U C66A A69G A70U,-0.293
6,U2C G6A A43C C46U C66U A69G A70U,-0.3
7,U2C G6A A43C C46U C66U A69G A70G,-0.00874
8,G1A U2C G6A A43C C66U A69G A70G,-0.309
9,G1A A43C C46U A69G A70U C71U,-0.33
10,G6A A43C C46U A69G A70G,-0.216
11,G1A U2G A43C C66U,-0.246
12,U2C G6A C27U C46U C66U A70U C71U,-0.174
13,G6U C66U A70G C71U,-0.168
14,U2G G6A C27U A43C C46U C66U A70U C71U,-0.598
15,G1A C66U A69G A70G C71U,-0.217
16,G1A U2G A43C C46U C66A C71U,-0.138
17,G1A U2G G6A C27U C66A A70G,-0.296
18,G1A G6U A43C C46U C66U A69G A70G C71U,-0.333
19,G1A A43C C46U C66A A69G A70G C71U,-0.191
20,G1A U2C G6A A43C C46U A70U,-0.034
21,G1A U2G G6U C46U C66U A69G A70G,-0.347
22,U2G G6U C46U C66A A69G C71U,-0.185
23,G1A U2C G6A A43C C46U C66U A69G A70G C71U,-0.0138
24,C66U A70G C71U,-0.0554

row,Variant,yeast fitness (ln)
1,G1A U2G C27U A43C C46U A69G A70U,-0.161
2,G1A U2C G6U C27U C46U A70G,-0.129
3,G6U C27U A43C C66A A69G,-0.264
4,U2G G6U C27U A69G A70U,-0.227
5,G1A U2G G6A A43C C46U C66U A69G A70G C71U,-0.206
6,G1A U2C G6A A43C C46U C66U A70U,-0.0467
7,G1A U2G G6U A43C C46U A70G,-0.235
8,U2C G6U C27U A69G A70G C71U,-0.157
9,U2G G6U C27U A43C,-0.107
10,G1A A43C C66U,-0.172
11,G1A U2G G6A C27U A70G,-0.339
12,U2C G6U A43C C46U C66U,-0.158
13,C27U C66A A70U C71U,-0.182
14,G1A U2G G6A A43C A70G C71U,-0.224
15,G6A C27U A43C C46U A69G A70U C71U,-0.441
16,G1A U2C C27U A43C A69G A70G,-0.275
17,U2G A43C A70G C71U,-0.123
18,G1A U2C C27U C46U C66U A70G C71U,-0.0522
19,U2C G6A C71U,-0.0812
20,U2C A43C A70G C71U,-0.0158
21,G1A U2G G6U A43C C66A A70U C71U,-0.387
22,G6U C27U A43C C66U A69G A70G C71U,-0.473
23,G1A U2G G6U C66A A70U,-0.329
24,G1A U2C A69G A70G C71U,-0.0058

row,Variant,yeast fitness (ln)
1,G1A U2G C27U A43C C46U C66A A70G,-0.178
2,G6A A43C C71U,-0.144
3,G1A U2G G6A C27U A43C C66A A70U,-0.249
4,C27U A43C C46U C71U,-0.0385
5,G1A U2G G6A C27U A43C C46U C66U A69G A70G C71U,-0.433
6,G1A G6A C66U A69G,-0.346
7,U2G C27U A43C C66U,-0.214
8,U2G G6A A43C A70G C71U,-0.18
9,G6U C46U C66A A69G,-0.0364
10,U2C G6U C27U A70U,-0.153
11,U2C C71U,-0.101
12,U2C C46U A69G A70G C71U,-0.0139
13,C27U A43C C46U C66U A69G A70G,-0.211
14,G1A G6U C27U C66A A70U C71U,-0.369
15,C27U A43C A69G,-0.0699
16,U2G G6A C27U A43C C66U C71U,-0.373
17,U2G G6U A43C A70U,-0.151
18,U2C A43C C66A A70U,-0.0829
19,U2G C27U A43C C66U A69G A70U,-0.346
20,C46U C66U A69G A70U C71U,-0.332
21,U2C G6A C27U A43C C46U C66U C71U,-0.122
22,U2G C27U C46U C66U A70G C71U,-0.175
23,U2C C46U C66U A70U,-0.2
24,G1A U2G G6U C46U C66U,-0.14

row,Variant,yeast fitness (ln)
1,U2C G6U C27U A43C C66A C71U,-0.176
2,U2C G6A C27U C46U C66U A70U,-0.112
3,G6U C27U C66U C71U,-0.256
4,U2G C27U C46U A70U C71U,-0.0474
5,U2G G6U C66A A70G,-0.0514
6,G1A A43C C66A A70G,-0.19
7,G1A A43C C66A A70U,-0.129
8,U2C G6U C27U C66A C71U,-0.15
9,C46U A70G C71U,-0.0663
10,G1A U2G C27U A43C C46U C66U A69G A70G,-0.282
11,G1A U2C G6A C27U C66U A69G A70U,-0.0942
12,G6U C27U C46U C66A A69G,-0.0559
13,U2G G6U A43C C66A A70U C71U,-0.43
14,U2C A43C C46U C66A A70G C71U,-0.0245
15,G6A A69G A70U,-0.082
16,U2C C46U C66A C71U,-0.0793
17,G1A U2G G6U A43C A70U,-0.257
18,U2C G6A C27U C66A A69G A70G C71U,-0.0666
19,U2G G6U C27U C66U A69G A70U C71U,-0.439
20,U2C C27U A43C C46U A70G,-0.0098
21,U2C G6U A43C C46U C66U A69G A70U,-0.211
22,U2C G6U A43C C46U C66U A69G A70G,-0.262
23,G6A C27U A43C C66U A70G C71U,-0.302
24,U2C G6U C27U A43C C46U C66A A70G,-0.0237

row,Variant,yeast fitness (ln)
1,C27U C46U C66U A69G C71U,-0.286
2,G1A G6A C46U C66U C71U,0.000947
3,C27U A43C C66U A69G A70U,-0.361
4,G1A U2C C27U A43C,-0.0395
5,U2G G6U A43C C46U C66A A70G C71U,-0.174
6,G1A U2G A43C C46U C66U A69G A70G C71U,-0.323
7,U2C C66A A69G A70U C71U,-0.496
8,U2G G6U A43C C66A A69G A70G,-0.256
9,G1A G6U C66U A69G A70U,-0.284
10,G1A G6A C27U C46U A69G A70U,-0.24
11,G1A U2C G6U C27U A43C A70U,-0.14
12,G1A U2C G6U C46U C66A A70U C71U,-0.0961
13,G6U C27U C46U A70G C71U,-0.321
14,U2G G6U C27U A43C C66U A69G C71U,-0.645
15,G1A U2G G6A C66U A69G A70U,-0.334
16,G6A A43C A69G A70G,-0.26
17,U2G G6A A43C C46U C66A A69G A70U C71U,-0.381
18,G1A U2G G6A C66U A70U C71U,-0.0116
19,U2G G6A A43C C46U C66A A70U C71U,-0.227
20,G1A G6A C27U A69G A70U C71U,-0.504
21,G1A U2G G6U C46U A69G A70U C71U,-0.279
22,U2C G6A A70U C71U,-0.0821
23,G1A U2C G6U C27U A43C C46U C66U A70U C71U,-0.315
24,U2C A43C A69G,-0.0815

row,Variant,yeast fitness (ln)
1,G1A G6U A43C C46U A70G,-0.201
2,G1A C27U A43C C46U A70U C71U,-0.29
3,G1A U2C G6A C46U C66U C71U,-0.0596
4,C66A A69G A70U C71U,-0.32
5,U2G C66A A69G A70U,-0.131
6,U2C G6U C27U A43C C46U C66U A70U C71U,-0.317
7,G1A G6U C27U A43C C46U A70U,-0.346
8,G1A G6U C46U A69G A70U,-0.0951
9,G1A U2G G6U C27U A43C C46U C66A A69G A70U C71U,-0.431
10,G1A U2G G6U C27U A43C A69G A70U,-0.454
11,G6U C27U C46U C66U A70G C71U,-0.245
12,G6U A43C C66A A70G C71U,-0.177
13,G6U C27U A43C C66U C71U,-0.34
14,G1A U2G G6A C27U A69G A70U C71U,-0.526
15,G1A U2C G6A C66U,-0.121
16,C66A C71U,-0.0269
17,G1A U2G G6U A43C C66A A70U,-0.282
18,G1A A43C C66U A69G A70U C71U,-0.338
19,U2C G6U C27U C66U A69G A70U C71U,-0.566
20,U2C C46U C66U A69G A70U C71U,-0.359
21,G1A U2G G6A C27U C46U C66A A70G C71U,-0.282
22,G1A U2G G6U C27U C46U C66U A70U,-0.236
23,G1A C27U A70U C71U,-0.34
24,G1A U2C G6U C27U C66U A70U,-0.176

row,Variant,yeast fitness (ln)
1,U2G G6A C27U A43C C46U C66U A69G,-0.415
2,G1A C46U A70G C71U,-0.0168
3,U2G A43C C46U A69G A70U C71U,-0.509
4,G1A G6A A43C C46U C66U A70U C71U,-0.331
5,G1A G6U C46U A70G,-0.173
6,U2G G6U A43C C66U A70U C71U,-0.464
7,C46U A69G C71U,-0.00543
8,U2C G6U C27U A43C C46U A70G C71U,-0.132
9,U2C G6A C46U C66U A70U C71U,-0.183
10,U2C C27U A43C A70U C71U,-0.172
11,G6U C46U A69G C71U,-0.194
12,G6U C27U A43C C66A A70U C71U,-0.477
13,G1A U2C G6U A43C,-0.116
14,U2G G6U A43C,-0.129
15,G1A U2G C27U A43C A69G A70U,-0.281
16,U2G A43C C46U C66U A69G A70G,-0.173
17,G6A C27U A43C A69G A70U C71U,-0.238
18,C27U A43C C46U C66A,-0.0786
19,G6U A43C C46U C66U A69G C71U,-0.321
20,U2G C66U A69G A70G,-0.151
21,G1A C27U A43C C71U,-0.0801
22,G6U A69G A70U C71U,-0.394
23,U2G C27U C46U C66U A69G,-0.211
